Results on twelve compounds are retold here after ChEMBL document CHEMBL3352699 (J Med Chem, 2014).

A word on the logD: it is lipophilicity at a set pH, counting ionised and neutral species. A high value points to a more lipophilic compound. Usually IC50 stands for the point on the concentration scale where inhibition reaches its midpoint. Lower therefore signals higher potency. As a reminder, the solubility is the concentration that dissolves in the medium under given conditions. The low end stands for a poorly soluble substance, the high end for a readily soluble substance.

Series [1] in a line: Octanol-water partition coefficient, log D of the compound at pH 7.4 by shake flask method. It is filed as physicochemical.
Series [2] deals with T1, Pyroglutamylated RF-amide peptide receptor (Homo sapiens, UniProt Q96P65).
T1 sequence (Q96P65 whole entry): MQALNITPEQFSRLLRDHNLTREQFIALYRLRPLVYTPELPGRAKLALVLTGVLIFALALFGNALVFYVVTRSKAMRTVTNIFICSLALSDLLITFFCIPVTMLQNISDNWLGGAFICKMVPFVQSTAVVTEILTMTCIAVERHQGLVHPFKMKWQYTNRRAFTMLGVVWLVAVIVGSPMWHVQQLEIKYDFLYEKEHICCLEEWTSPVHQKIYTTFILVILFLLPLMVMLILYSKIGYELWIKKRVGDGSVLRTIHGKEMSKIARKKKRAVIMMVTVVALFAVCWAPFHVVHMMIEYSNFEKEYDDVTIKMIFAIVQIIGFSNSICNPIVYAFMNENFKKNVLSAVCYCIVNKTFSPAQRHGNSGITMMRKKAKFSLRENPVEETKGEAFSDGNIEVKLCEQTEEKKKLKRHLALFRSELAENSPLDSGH
The series can be described thus: Inhibition of human GPR103 receptor expressed in CHOK1 cells by IP-1 assay. It counts as cell-based, CHO-K1. An outline of the steps: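 Cryopreserved human QRFP/GPR103 receptor cell line thawed in stimulation buffer, preincubated with compound at 37 °C, 5% CO2, then stimulated with hQRFP43 at EC80 for 50 min at 37 °C. IP-1 read by HTRF (665/620 nm ratio). IC50 mean of N = 2−52 determinations, one to three replicates per concentration; CIR 2.0, MDR 2.8.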

Series [3] can be described thus: Inhibition of mouse GPR103B receptor expressed in CHO cells by IP-1 assay. It counts as cell-based. An outline of the steps:
(§1)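 CHO cells overexpressing mouse GPR103A or GPR103B thawed in stimulation buffer, preincubated with compound at 37 °C, 5% CO2, then stimulated with hQRFP43 at EC80 for 50 min at 37 °C. IP-1 measured by HTRF (665/620 nm ratio).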

A short description of series [4]: Apparent permeability across apical to basolateral side in human Caco2 cells by LC-MS/MS analysis. It counts as ADME, cell-based. To be noted: Caco-2, read-out: permeability. In general terms: Caco-2 cells form a polarised layer with tight junctions and transporters.
Series [5] concerns the target Sodium channel protein type 5 subunit alpha (Homo sapiens, UniProt Q14524). The series can be described thus: Inhibition of human Nav1.5 expressed in CHO cells by electrophysiology assay. It is filed as cell-based.
In series [6] the target is Potassium voltage-gated channel subfamily E member 1 (Homo sapiens, UniProt P15382). The series can be described thus: Inhibition of human cardiac slowly activating delayed rectifier K+ channel expressed in CHO cells by electrophysiology assay. It is filed as cell-based.
For series [7], the target named is Voltage-gated inwardly rectifying potassium channel KCNH2 (Homo sapiens, UniProt Q12809). Put plainly: Inhibition of human ERG expressed in CHO cells by electrophysiology assay. It is filed as cell-based.
Series [8] in a line: Solubility of the compound in HBSS buffer at pH 7.4 after 18 hrs by LC/MS/MS analysis. It is filed as physicochemical.
A short description of series [9]: Inhibition of mouse GPR103A receptor expressed in CHO cells by IP-1 assay. It counts as cell-based. In short, it runs like this:
as §1

A short description of series [10]: Intrinsic clearance in human liver microsomes. It counts as ADME. The conditions noted are these: read-out: CLH. In short, it runs like this: (§2)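 Intrinsic clearance corrected for unspecific binding in the incubations. CIR 1.4 for human hepatocytes, 1.7 for human liver microsomes.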
In series [11] the target is Cytochrome P450 2D6 (Homo sapiens, UniProt P10635). The series can be described thus: Inhibition of human CYP2D6 after 20 to 50 mins by high-throughput fluorescence assay. It counts as ADME.
Sequence of Cytochrome P450 2D6 (P10635 whole entry): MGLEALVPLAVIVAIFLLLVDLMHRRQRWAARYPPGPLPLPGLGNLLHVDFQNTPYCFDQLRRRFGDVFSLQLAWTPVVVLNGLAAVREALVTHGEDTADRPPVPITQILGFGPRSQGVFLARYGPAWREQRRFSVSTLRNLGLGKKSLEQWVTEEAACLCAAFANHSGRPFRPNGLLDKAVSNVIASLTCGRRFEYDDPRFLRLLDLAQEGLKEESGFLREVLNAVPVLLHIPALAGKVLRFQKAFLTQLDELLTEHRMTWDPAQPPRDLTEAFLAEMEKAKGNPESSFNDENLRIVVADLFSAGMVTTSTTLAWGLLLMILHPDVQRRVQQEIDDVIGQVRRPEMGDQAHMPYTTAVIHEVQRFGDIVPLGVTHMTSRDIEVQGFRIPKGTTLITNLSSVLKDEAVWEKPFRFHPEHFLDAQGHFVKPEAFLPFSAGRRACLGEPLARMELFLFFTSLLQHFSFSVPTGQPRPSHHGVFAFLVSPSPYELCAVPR
Series [12] is described as follows: Intrinsic clearance in human hepatocytes measured per 10^6 cells. It is filed as ADME, cell-based, Hepatocyte. To be noted: read-out: CLH. An outline of the steps: as §2
The target of series [13] is T1, Pyroglutamylated RF-amide peptide receptor. Put plainly: Displacement of [125I]QRFP43 from human GPR103 receptor expressed in HEK cells after 90 mins incubation by scintillation counting. It is filed as cell-based, HEK293. In short, it runs like this:
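HEK membranes overexpressing human GPR103 incubated with compound and 0.25 nM 125I-hQRFP43 in 50 mM Tris pH 7.4, 1 mM EDTA, 0.1% BSA at 30 °C for 90 min. Bound radioligand separated by vacuum filtration and counted by scintillation. IC50 mean of N = 2−5 determinations, one replicate per concentration; CIR 1.7, MDR 2.1.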

Series [14] has as its target Cytochrome P450 3A4 (Homo sapiens, UniProt P08684). The series can be described thus: Inhibition of human recombinant CYP3A4 after 20 to 50 mins by high-throughput fluorescence assay. It is filed as ADME. To be noted: recombinant enzyme.
For series [15], the target named is Cytochrome P450 2C19 (Homo sapiens, UniProt P33261). Put plainly: Inhibition of human recombinant CYP2C19 after 20 to 50 mins by high-throughput fluorescence assay. It is filed as ADME. The conditions noted are these: recombinant enzyme.
Sequence of Cytochrome P450 2C19 (P33261 whole entry): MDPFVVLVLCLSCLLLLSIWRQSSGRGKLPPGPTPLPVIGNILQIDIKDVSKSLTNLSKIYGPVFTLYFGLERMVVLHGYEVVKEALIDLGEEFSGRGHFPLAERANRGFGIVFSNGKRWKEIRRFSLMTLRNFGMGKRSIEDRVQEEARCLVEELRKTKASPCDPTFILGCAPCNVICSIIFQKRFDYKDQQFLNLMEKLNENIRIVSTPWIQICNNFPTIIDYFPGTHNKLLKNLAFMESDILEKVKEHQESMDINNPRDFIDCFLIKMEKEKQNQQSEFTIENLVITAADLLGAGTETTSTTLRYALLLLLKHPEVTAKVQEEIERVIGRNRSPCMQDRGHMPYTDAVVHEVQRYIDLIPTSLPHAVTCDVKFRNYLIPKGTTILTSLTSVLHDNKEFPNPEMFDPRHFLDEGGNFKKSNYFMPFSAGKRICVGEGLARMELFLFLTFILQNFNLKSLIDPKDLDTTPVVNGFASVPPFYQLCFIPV
Series [16] has as its target T2, Cytochrome P450 2C8 (Homo sapiens, UniProt P10632).
T2 sequence (P10632 whole entry): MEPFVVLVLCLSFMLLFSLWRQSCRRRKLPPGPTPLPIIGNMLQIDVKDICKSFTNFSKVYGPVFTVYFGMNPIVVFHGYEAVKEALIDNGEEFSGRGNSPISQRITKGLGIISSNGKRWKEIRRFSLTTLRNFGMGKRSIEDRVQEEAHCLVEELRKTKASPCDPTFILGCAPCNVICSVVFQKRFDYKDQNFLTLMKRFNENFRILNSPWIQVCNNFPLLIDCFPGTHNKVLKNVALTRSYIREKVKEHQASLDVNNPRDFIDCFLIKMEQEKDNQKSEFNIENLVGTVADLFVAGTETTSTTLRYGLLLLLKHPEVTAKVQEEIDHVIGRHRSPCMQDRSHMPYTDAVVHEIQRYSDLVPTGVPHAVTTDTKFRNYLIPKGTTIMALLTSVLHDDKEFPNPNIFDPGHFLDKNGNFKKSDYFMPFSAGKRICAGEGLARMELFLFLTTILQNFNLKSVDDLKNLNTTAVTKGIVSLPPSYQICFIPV
The series can be described thus: Inhibition of human recombinant CYP2C8 after 20 to 50 mins by high-throughput fluorescence assay. It counts as ADME. To be noted: recombinant enzyme.

For series [17], the target named is Cytochrome P450 2C9 (Homo sapiens, UniProt P11712). Put plainly: Inhibition of human recombinant CYP2C9 after 20 to 50 mins by high-throughput fluorescence assay. The conditions noted are these: recombinant enzyme. It is filed as ADME.
Sequence of Cytochrome P450 2C9 (P11712 whole entry): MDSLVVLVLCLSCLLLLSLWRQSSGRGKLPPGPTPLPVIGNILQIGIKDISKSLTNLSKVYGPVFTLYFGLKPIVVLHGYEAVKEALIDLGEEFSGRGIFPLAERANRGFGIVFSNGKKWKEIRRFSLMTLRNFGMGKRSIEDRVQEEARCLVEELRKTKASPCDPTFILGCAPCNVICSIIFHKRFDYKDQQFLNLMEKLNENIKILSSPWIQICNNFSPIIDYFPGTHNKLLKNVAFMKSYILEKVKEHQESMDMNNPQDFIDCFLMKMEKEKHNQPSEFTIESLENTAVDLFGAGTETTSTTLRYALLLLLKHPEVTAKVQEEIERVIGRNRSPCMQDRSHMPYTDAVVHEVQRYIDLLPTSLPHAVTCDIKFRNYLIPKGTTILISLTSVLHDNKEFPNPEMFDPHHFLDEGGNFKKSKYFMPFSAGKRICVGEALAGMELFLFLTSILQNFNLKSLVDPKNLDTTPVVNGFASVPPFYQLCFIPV
The target in series [18] is T3, Cytochrome P450 1A2 (Homo sapiens, UniProt P05177).
T3 sequence (P05177 whole entry): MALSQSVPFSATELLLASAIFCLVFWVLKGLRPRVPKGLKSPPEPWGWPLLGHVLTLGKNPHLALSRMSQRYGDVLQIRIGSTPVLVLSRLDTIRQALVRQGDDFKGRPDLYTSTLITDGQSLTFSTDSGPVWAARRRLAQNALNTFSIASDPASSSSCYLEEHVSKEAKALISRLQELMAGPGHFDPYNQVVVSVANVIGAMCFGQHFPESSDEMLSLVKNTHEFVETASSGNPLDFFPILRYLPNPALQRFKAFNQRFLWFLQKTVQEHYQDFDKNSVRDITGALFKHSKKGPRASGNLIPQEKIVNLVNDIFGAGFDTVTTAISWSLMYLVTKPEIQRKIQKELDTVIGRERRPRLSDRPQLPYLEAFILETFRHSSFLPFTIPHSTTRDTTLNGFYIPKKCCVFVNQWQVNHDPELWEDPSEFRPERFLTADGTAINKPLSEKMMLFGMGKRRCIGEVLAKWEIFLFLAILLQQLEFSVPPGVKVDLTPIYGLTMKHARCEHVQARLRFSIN
Put plainly: Inhibition of human recombinant CYP1A2 after 20 to 50 mins by high-throughput fluorescence assay. It counts as ADME. To be noted: recombinant enzyme.

In brackets after ≈: the same amount, converted by molar mass.

Sequence of Sodium channel protein type 5 subunit alpha (Q14524 whole entry): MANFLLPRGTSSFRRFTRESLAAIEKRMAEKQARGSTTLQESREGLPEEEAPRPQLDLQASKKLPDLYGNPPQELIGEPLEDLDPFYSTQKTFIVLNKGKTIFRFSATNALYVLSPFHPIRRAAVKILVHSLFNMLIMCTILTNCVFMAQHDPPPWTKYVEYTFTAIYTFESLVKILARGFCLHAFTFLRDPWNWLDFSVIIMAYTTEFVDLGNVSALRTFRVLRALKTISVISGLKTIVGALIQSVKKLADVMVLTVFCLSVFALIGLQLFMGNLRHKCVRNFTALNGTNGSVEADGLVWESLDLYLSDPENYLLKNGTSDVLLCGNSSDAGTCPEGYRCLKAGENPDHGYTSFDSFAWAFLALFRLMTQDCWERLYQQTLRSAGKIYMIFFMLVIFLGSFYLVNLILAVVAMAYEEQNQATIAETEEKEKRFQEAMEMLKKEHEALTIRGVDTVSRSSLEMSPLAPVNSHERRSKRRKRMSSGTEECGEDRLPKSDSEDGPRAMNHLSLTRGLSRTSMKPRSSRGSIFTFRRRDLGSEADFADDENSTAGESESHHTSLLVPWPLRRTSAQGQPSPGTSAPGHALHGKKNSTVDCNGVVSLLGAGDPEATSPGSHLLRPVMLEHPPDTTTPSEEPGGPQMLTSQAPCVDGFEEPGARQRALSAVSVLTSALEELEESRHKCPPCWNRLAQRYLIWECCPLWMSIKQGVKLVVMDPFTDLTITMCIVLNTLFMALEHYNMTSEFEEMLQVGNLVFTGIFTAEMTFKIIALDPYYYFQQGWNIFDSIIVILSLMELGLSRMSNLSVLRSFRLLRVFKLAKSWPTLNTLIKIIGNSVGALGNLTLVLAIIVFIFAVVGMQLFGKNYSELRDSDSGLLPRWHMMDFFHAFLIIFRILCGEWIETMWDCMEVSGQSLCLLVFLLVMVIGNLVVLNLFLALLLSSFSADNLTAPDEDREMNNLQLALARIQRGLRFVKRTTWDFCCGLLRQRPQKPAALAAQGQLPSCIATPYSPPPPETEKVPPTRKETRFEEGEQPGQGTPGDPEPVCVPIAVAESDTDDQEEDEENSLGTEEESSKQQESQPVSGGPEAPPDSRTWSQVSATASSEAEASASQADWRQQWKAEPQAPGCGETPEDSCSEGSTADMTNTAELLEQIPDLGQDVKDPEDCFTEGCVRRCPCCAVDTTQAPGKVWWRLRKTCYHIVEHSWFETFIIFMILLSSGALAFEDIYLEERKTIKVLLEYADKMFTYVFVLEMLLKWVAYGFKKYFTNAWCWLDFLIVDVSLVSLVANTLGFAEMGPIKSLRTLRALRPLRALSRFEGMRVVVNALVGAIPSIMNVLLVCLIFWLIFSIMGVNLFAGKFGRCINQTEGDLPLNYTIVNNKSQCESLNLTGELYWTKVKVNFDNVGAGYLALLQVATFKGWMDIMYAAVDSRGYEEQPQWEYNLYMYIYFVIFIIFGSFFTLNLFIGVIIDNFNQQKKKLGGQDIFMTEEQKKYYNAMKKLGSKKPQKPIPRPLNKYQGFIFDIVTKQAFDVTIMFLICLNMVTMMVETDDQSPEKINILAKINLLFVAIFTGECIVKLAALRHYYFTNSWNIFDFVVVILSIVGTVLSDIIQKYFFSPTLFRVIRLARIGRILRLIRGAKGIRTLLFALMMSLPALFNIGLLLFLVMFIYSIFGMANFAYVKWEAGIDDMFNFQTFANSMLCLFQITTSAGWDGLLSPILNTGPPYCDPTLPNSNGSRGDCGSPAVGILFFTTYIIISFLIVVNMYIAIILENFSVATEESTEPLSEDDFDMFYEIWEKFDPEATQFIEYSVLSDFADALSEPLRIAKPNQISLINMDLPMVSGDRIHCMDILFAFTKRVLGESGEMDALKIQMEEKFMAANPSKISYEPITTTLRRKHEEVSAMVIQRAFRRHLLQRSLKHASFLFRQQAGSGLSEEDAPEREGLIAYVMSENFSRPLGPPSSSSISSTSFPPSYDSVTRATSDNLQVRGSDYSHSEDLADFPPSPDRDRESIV
Sequence of Cytochrome P450 3A4 (P08684 whole entry): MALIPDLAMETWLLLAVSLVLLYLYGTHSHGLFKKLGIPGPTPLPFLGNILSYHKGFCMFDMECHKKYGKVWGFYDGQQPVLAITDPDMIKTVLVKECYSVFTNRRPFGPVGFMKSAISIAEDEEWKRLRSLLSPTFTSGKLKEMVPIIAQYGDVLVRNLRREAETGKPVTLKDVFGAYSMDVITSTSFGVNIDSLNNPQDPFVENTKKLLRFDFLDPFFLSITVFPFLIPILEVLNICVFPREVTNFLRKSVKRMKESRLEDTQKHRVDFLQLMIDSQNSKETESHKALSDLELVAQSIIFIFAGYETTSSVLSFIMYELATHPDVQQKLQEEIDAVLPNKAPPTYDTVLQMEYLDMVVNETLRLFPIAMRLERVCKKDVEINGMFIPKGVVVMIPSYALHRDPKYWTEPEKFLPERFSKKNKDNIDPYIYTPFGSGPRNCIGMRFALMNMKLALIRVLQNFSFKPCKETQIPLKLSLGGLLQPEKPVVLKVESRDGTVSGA

In [1], `CN(C)Cc1ccc2c(c1)CCN(C(=O)c1cc3cc(C(F)(F)F)ncc3n1C)C2` had a logD of 1.8. In series [2], this compound yielded an IC50 of 3300 nM.
The like results for `C#Cc1cc2cc(C(=O)N3CCc4cc(CN(C)C)ccc4C3)n(C)c2cn1` were, in that order, 1.2 and 6000 nM.
As for `CN(C)Cc1ccc2c(c1)CCN(C(=O)c1cc3cc(-c4ccccc4)ncc3n1C)C2`, in series [1], the log distribution coefficient (logD) worked out at 3. This compound returned an IC50 in [2] greater than 41000 nM.
On the same counts, the results for `CN(C)Cc1ccc2c(c1)CCN(C(=O)c1cc3cc(I)ncc3n1C)C2` are 2 and 130 nM.
On the same counts, the results for `Cc1cc2cc(C(=O)N3CCc4cc(CN(C)C)ccc4C3)n(C)c2cn1` are 1.3 and 18900 nM.
Consider `CN(C)Cc1ccc2c(c1)CCN(C(=O)c1cc3cc(Cl)ccc3n1C)C2`, for which the IC50 amounted to 80 nM in series [3]; 10300 nM in series [5]; 10500 nM in series [6]; 4900 nM in series [7]; 90 nM in series [9]; 70 nM in series [2]. For the same compound, the IC50 in [11] stood at 2900 nM; in series [13], 70 nM. In addition, the Papp A→B in [4] was 7.8 ×10⁻⁶ cm/s. This compound gave a log distribution coefficient (logD) in series [1] of 3. In addition, the solubility at 18 h in series [8] worked out at 62 µM (≈ 23.7 µg/mL). In series [10], the microsomal CLint was 156 µL/min/mg. Also, the hepatocyte CLint in series [12] stood at 40 µL/min/1e6 cells.
For `CN(C)Cc1ccc2c(c1)CCN(C(=O)c1cc3ccncc3n1C)C2`, the pH-dependent lipophilicity (logD) in series [1] was found to be 0.9. In series [2], this compound registered a half-maximal inhibitory concentration (IC50) of 2900 nM.
In the case of `CN(C)Cc1ccc2c(c1)CCN(C(=O)c1cc3cc(Br)ncc3n1C)C2`, the “inhibition (INH)” value in [14], in [15], in [16], in [17] and in series [18] was “Not Active” in each case. In addition, the IC50 in series [3] is 100 nM; in [5] it was greater than 33000 nM; in series [6], greater than 33000 nM; in series [9], 330 nM; in [2] it was 240 nM; in series [11], greater than 20000 nM. The compound also returned an IC50 in series [13] of 280 nM. Moreover, the Papp A→B in [4] was 13.2 ×10⁻⁶ cm/s. In series [1], this compound registered a logD of 1.7. This compound yielded a solubility at 18 h in series [8] greater than 1000 µM. Besides, the microsomal CLint in series [10] turned out to be 16 µL/min/mg. For the same compound, the hepatocyte CLint in series [12] came to 5.3 µL/min/1e6 cells.
On to `CC1CN(C(=O)c2cc3cc(Br)ncc3n2C)Cc2ccc(CN(C)C)cc21` (racemic), for which, in series [1], the log distribution coefficient (logD) stood at 2.1. In addition, the IC50 in series [2] is 110 nM.
On the same counts, the results for `CC1c2ccc(CN(C)C)cc2CCN1C(=O)c1cc2cc(Br)ncc2n1C` (racemic) are 2.2 and 500 nM.
Turning to `CC1Cc2cc(CN(C)C)ccc2CN1C(=O)c1cc2cc(Br)ncc2n1C` (racemic), the log distribution coefficient (logD) in [1] was 2.1. In series [2], this compound displayed a half-maximal inhibitory concentration (IC50) of 710 nM.
In turn, `CN(C)Cc1ccc2c(c1)CCN(C(=O)c1cc3cc(Cl)ncc3n1C)C2` had a pH-dependent lipophilicity (logD) in [1] of 1.5. Also, in [2], the IC50 stood at 570 nM.
